One series concerns Mus musculus. Briefly: Toxicity in mouse assessed as effect on WBC levels at 1 to 50 mg/kg, ip dosed daily for 1 month. Format: organism-based. To be noted: in vivo.
The target of the next series is CREB-binding protein (Homo sapiens, UniProt Q92793). Description: Inhibition of CBP (unknown origin) after 1 hr by TR-FRET assay. In short, it runs like this: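 Isolated bromodomain in a kit TR-FRET assay. Inhibitor series 0.01 nM to 100 μM, incubated 1 h at room temperature. Excitation 340 nm, emission read at 620 and 670 nm with 100 μs delay and 500 μs window. IC50 from the sigmoidal plot of the 670/620 ratio against concentration. Mean of at least two runs.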
Chain of CREB-binding protein (Q92793 whole entry): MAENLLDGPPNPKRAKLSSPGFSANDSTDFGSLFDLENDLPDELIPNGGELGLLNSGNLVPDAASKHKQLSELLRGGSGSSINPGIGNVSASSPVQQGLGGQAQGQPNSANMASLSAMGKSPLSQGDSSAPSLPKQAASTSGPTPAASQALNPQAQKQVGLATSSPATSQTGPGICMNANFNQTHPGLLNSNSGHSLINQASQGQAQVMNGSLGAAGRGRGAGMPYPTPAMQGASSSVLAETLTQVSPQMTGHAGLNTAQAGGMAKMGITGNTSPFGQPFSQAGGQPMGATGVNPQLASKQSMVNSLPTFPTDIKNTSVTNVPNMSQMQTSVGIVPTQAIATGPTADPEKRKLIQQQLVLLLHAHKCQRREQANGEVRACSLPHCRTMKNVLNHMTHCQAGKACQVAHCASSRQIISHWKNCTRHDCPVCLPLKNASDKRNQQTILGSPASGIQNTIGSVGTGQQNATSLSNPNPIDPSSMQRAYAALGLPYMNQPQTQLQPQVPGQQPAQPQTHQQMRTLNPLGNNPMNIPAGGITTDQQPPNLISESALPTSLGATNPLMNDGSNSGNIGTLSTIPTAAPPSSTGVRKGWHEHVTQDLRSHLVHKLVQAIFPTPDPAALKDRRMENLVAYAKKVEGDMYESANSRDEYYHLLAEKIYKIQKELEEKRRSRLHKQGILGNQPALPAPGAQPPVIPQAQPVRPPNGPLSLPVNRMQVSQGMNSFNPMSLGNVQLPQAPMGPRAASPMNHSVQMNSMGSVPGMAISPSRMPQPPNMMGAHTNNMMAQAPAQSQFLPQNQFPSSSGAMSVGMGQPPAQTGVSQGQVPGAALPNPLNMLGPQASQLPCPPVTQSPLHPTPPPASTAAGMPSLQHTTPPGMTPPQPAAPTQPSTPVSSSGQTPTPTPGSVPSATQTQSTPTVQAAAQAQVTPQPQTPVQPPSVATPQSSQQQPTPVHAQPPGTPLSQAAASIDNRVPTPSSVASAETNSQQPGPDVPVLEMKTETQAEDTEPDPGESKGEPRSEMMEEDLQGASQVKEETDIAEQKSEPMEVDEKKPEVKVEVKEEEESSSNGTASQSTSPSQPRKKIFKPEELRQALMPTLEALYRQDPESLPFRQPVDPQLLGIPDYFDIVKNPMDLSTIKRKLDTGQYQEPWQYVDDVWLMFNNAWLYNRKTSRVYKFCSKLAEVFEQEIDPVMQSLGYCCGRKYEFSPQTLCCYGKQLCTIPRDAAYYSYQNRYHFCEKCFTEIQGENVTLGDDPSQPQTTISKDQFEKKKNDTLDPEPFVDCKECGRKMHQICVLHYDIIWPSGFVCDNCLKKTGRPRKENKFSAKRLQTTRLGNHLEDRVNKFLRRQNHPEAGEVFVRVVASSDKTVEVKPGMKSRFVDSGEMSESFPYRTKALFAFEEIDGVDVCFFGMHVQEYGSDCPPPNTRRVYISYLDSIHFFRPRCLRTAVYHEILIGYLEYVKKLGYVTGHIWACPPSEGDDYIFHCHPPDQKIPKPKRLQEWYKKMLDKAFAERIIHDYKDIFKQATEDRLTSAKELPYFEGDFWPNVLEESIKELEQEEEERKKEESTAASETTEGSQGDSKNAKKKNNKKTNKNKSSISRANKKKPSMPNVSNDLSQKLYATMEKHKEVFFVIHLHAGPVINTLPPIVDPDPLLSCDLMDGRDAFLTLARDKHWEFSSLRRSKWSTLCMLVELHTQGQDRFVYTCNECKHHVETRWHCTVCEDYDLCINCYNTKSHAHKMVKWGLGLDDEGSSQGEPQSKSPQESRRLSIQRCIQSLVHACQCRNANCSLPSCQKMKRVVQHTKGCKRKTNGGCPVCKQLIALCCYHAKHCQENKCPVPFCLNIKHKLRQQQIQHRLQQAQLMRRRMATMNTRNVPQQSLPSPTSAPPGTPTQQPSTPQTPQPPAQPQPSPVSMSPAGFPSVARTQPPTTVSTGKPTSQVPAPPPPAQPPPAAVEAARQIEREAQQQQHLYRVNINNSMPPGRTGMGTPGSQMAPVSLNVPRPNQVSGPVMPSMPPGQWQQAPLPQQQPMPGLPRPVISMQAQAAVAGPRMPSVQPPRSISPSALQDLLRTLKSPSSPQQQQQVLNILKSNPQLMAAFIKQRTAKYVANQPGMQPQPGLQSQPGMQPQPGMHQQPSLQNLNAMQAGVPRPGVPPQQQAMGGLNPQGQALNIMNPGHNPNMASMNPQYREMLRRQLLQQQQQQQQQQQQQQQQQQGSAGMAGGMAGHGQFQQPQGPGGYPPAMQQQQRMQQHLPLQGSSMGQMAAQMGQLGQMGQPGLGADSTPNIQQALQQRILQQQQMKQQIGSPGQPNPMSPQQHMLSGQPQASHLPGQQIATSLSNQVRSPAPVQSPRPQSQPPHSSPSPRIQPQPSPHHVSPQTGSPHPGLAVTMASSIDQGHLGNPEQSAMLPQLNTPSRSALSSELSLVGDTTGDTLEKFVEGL

Series [1] addresses Tyrosine-protein kinase Lck (Homo sapiens) (UniProt P06239). Description: Inhibition of human recombinant LCK using Ulight-Poly GAT[EAY(1:1:1)]n as substrate after 10 mins relative to control. Details: scale not given: the % may be the effect or the level left.
Series [2] has as its target 5-hydroxytryptamine receptor 3A (Homo sapiens) (UniProt P46098). Description: Displacement of [3H]BRL 43694 from human recombinant 5-HT3 receptor at 10 uM after 120 mins by scintillation counting analysis relative to control.

Chain of 5-hydroxytryptamine receptor 3A (Homo sapiens) (P46098 whole entry): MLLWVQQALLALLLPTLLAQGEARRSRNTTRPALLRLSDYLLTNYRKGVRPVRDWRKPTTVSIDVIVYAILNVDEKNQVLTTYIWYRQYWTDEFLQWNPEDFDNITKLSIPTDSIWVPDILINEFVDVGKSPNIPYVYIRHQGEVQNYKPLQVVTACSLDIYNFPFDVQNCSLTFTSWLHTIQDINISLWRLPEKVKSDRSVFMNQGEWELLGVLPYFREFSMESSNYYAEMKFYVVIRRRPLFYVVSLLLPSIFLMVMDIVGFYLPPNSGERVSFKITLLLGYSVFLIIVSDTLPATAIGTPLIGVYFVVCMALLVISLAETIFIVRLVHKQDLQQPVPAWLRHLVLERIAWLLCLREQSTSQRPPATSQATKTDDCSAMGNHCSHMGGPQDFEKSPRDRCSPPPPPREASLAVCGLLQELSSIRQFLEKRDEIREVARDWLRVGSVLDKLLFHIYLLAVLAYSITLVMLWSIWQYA
Chain of Tyrosine-protein kinase Lck (Homo sapiens) (P06239 2-509 limits assumed): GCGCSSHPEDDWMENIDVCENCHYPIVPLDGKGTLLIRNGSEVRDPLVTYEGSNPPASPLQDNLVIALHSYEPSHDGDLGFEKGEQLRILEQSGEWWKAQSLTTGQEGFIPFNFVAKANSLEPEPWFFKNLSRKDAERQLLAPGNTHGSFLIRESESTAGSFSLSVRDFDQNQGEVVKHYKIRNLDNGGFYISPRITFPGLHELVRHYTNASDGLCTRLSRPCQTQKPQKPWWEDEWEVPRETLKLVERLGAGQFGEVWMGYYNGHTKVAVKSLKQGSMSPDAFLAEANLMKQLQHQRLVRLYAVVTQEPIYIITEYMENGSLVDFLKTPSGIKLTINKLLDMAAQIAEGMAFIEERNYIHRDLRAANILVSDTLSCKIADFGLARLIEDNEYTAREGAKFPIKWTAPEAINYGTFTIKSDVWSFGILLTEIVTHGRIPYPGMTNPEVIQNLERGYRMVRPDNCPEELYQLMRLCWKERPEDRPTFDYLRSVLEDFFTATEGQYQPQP

With `Cc1cc(/N=N/c2ccc(S(=O)(=O)NC3CCCC3)cc2)c(N)cc1O`, the figures for the Activity entry (in the series with Mus musculus; in series [1]; in series [2]) were “Non-Toxic”, -20.6% and -12.9%, respectively. The molecule further yielded an IC50 on CREB-binding protein above 10 µM.

(Values after ChEMBL document CHEMBL4152207, “Discovery of potent and selective BRD4 inhibitors capable of blocking TLR3-induced acute airway inflammation” (Eur J Med Chem, 2018).)
